Assay results reported in ChEMBL document CHEMBL1141691, “Synthesis and antibacterial activity of the C-7 side chain of 3-aminoquinazolinediones” (Bioorg Med Chem Lett, 2008).
Converted amounts (≈) assume the structure as drawn.

Legend:
Enterococcus faecalis = assay: Antibacterial activity against Enterococcus faecalis MGH-2 by microbroth dilution susceptibility assay; assay type: functional
In short: (§1)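 MIC determined by standard broth microdilution following CLSI (formerly NCCLS) guidelines. Value is the lowest concentration inhibiting bacterial growth.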

Streptococcus pyogenes = assay: Antibacterial activity against Streptococcus pyogenes C203 by microbroth dilution susceptibility assay; assay type: functional; in short: as §1
Staphylococcus aureus = assay: Antibacterial activity against Staphylococcus aureus 29213 by microbroth dilution susceptibility assay; assay type: functional; in short: as §1
Escherichia coli [1] = assay: Antibacterial activity against wild-type Escherichia coli MC4100 by microbroth dilution susceptibility assay; assay type: functional; in short: as §1
Escherichia coli [2] = assay: Antibacterial activity against TolC knock-out Escherichia coli by microbroth dilution susceptibility assay; assay type: functional; in short: as §1
[3] = Inhibition of Escherichia coli DNA gyrase

MIC (Enterococcus faecalis) [µg/mL]	MIC (Streptococcus pyogenes) [µg/mL]	MIC (Staphylococcus aureus) [µg/mL]	MIC (Escherichia coli [1]) [µg/mL]	MIC (Escherichia coli [2]) [µg/mL]	IC50 [3] [nM]	SMILES
8 (≈ 24 µM)	1 (≈ 3 µM)	8 (≈ 24 µM)	1 (≈ 3 µM)	0.25 (≈ 0.75 µM)	200	Cc1c(N2CCC(N)C2)c(F)cc2c(=O)n(N)c(=O)n(C3CC3)c12 (stereo unspecified)
0.5 (≈ 1.44 µM)	0.06 (≈ 0.173 µM)	0.5 (≈ 1.44 µM)	2 (≈ 5.76 µM)	0.13 (≈ 0.374 µM)	400	Cc1c(N2CCC(CN)C2)c(F)cc2c(=O)n(N)c(=O)n(C3CC3)c12 (stereo unspecified)
0.13 (≈ 0.346 µM)	0.015 (≈ 0.04 µM)	0.5 (≈ 1.33 µM)	4 (≈ 10.7 µM)	0.03 (≈ 0.0799 µM)	200	CN[C@@H](C)[C@@H]1CCN(c2c(F)cc3c(=O)n(N)c(=O)n(C4CC4)c3c2C)C1
0.25 (≈ 0.642 µM)	0.13 (≈ 0.334 µM)	0.5 (≈ 1.28 µM)	8 (≈ 20.5 µM)	0.13 (≈ 0.334 µM)	900	CCN[C@@H](C)[C@@H]1CCN(c2c(F)cc3c(=O)n(N)c(=O)n(C4CC4)c3c2C)C1
2 (≈ 5.33 µM)	0.125 (≈ 0.333 µM)	1 (≈ 2.66 µM)	16 (≈ 42.6 µM)	0.25 (≈ 0.666 µM)	1600	Cc1c(N2CCC(C(C)(C)N)C2)c(F)cc2c(=O)n(N)c(=O)n(C3CC3)c12 (stereo unspecified)
0.13 (≈ 0.348 µM)	0.03 (≈ 0.0803 µM)	0.25 (≈ 0.669 µM)	2 (≈ 5.36 µM)	0.03 (≈ 0.0803 µM)	800	Cc1c(N2CCC(C3(N)CC3)C2)c(F)cc2c(=O)n(N)c(=O)n(C3CC3)c12 (stereo unspecified)
0.25 (≈ 0.59 µM)	0.03 (≈ 0.0708 µM)	0.13 (≈ 0.307 µM)	4 (≈ 9.45 µM)	0.06 (≈ 0.142 µM)	260	Cc1c(N2CCC(C(N)c3ccccc3)C2)c(F)cc2c(=O)n(N)c(=O)n(C3CC3)c12 (stereo unspecified)
4 (≈ 12 µM)	4 (≈ 12 µM)	4 (≈ 12 µM)	> 64	0.25 (≈ 0.752 µM)	6300	Cc1c(N2CCCCC2)c(F)cc2c(=O)n(N)c(=O)n(C3CC3)c12
2 (≈ 6.28 µM)	1 (≈ 3.14 µM)	1 (≈ 3.14 µM)	16 (≈ 50.3 µM)	0.13 (≈ 0.408 µM)	1900	Cc1c(N2CCCC2)c(F)cc2c(=O)n(N)c(=O)n(C3CC3)c12
0.25 (≈ 0.666 µM)	0.03 (≈ 0.0799 µM)	0.5 (≈ 1.33 µM)	8 (≈ 21.3 µM)	0.13 (≈ 0.346 µM)	400	CCC(N)C1CCN(c2c(F)cc3c(=O)n(N)c(=O)n(C4CC4)c3c2C)C1 (stereo unspecified)
4 (≈ 11.1 µM)	0.125 (≈ 0.346 µM)	4 (≈ 11.1 µM)	16 (≈ 44.3 µM)	0.5 (≈ 1.38 µM)	1200	Cc1c(N2CCC(CCN)C2)c(F)cc2c(=O)n(N)c(=O)n(C3CC3)c12 (stereo unspecified)
64 (≈ 210 µM)	64 (≈ 210 µM)	32 (≈ 105 µM)	> 64	2 (≈ 6.57 µM)	12500	Cc1c(N2CCC2)c(F)cc2c(=O)n(N)c(=O)n(C3CC3)c12

SMILES	MIC (Enterococcus faecalis) [µg/mL]	MIC (Streptococcus pyogenes) [µg/mL]	MIC (Staphylococcus aureus) [µg/mL]	MIC (Escherichia coli [1]) [µg/mL]	MIC (Escherichia coli [2]) [µg/mL]	IC50 [3] [nM]
Cc1c(N2CC[C@@H]([C@H](C)N)C2)c(F)cc2c(=O)n(N)c(=O)n(C3CC3)c12	0.06 (≈ 0.166 µM)	0.015 (≈ 0.0415 µM)	0.13 (≈ 0.36 µM)	0.5 (≈ 1.38 µM)	0.03 (≈ 0.083 µM)	200
Cc1c(N2CC[C@H]([C@H](C)N)C2)c(F)cc2c(=O)n(N)c(=O)n(C3CC3)c12	2 (≈ 5.53 µM)	0.5 (≈ 1.38 µM)	2 (≈ 5.53 µM)	4 (≈ 11.1 µM)	0.13 (≈ 0.36 µM)	600
Cc1c(N2CCC(C(C)N)C2)c(F)cc2c(=O)n(N)c(=O)n(C3CC3)c12 (stereo unspecified)	1 (≈ 2.77 µM)	0.03 (≈ 0.083 µM)	0.5 (≈ 1.38 µM)	4 (≈ 11.1 µM)	0.25 (≈ 0.692 µM)	600
Cc1c(N2CC[C@H]([C@@H](C)N)C2)c(F)cc2c(=O)n(N)c(=O)n(C3CC3)c12	0.25 (≈ 0.692 µM)	0.25 (≈ 0.692 µM)	1 (≈ 2.77 µM)	2 (≈ 5.53 µM)	0.13 (≈ 0.36 µM)	800
Cc1c(N2CCNCC2)c(F)cc2c(=O)n(N)c(=O)n(C3CC3)c12	32 (≈ 96 µM)	4 (≈ 12 µM)	32 (≈ 96 µM)	4 (≈ 12 µM)	1 (≈ 3 µM)	3100
Cc1c(N2CC[C@@H]([C@@H](C)N)C2)c(F)cc2c(=O)n(N)c(=O)n(C3CC3)c12	0.5 (≈ 1.38 µM)	0.06 (≈ 0.166 µM)	0.5 (≈ 1.38 µM)	2 (≈ 5.53 µM)	0.13 (≈ 0.36 µM)	300
O=C(O)c1cn(C2CC2)c2cc(N3CCNCC3)c(F)cc2c1=O [CIPROFLOXACIN]	0.4 (≈ 1.21 µM)	2 (≈ 6.04 µM)	0.5 (≈ 1.51 µM)	–	–	–
